Assay results taken from ChEMBL document CHEMBL2146443, “Cytotoxicity and DNA binding property of phenanthrene imidazole with polyglycol side chains” (Bioorg Med Chem Lett, 2012).
The source made the active and inactive calls. No cut-off for these calls is given here.

Key:
Nucleic Acid [1] = assay: Binding affinity to calf thymus DNA assessed as change in melting temperature at 5 x 10^-6 M at pH 7.5 relative to control; assay type: nucleic-acid assay; details: Bos taurus
Nucleic Acid [2] = assay: Binding affinity to calf thymus DNA at 2 x 10^-5 M at pH 7.5 by circular dichroism; assay type: nucleic-acid assay; details: Bos taurus
In short: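 Circular dichroism of Ct-DNA (6.0 × 10^-5 M) alone and with compound (2.0 × 10^-5 M), in 10 mM phosphate buffer pH 7.5 with 20 mM NaCl and 5% DMSO, 25 °C.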

HL-60 = assay: Antiproliferative activity against human HL60 cells by MTT assay; assay type: functional, cell-based
KB = assay: Antiproliferative activity against human KB cells by MTT assay; assay type: functional, cell-based
Bel-7402 = assay: Antiproliferative activity against human Bel7402 cells by MTT assay; assay type: functional, cell-based
Nucleic Acid [3] = assay: Binding affinity to calf thymus DNA at 4 x 10^-5 M at pH 7.5 by fluorescence spectrophotometry; assay type: nucleic-acid assay; details: Bos taurus
In short: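 Emission quenching: compound at 4.0 × 10^-5 M, excitation 320 nm, 5.0 nm slits, titrated with Ct-DNA 0–400 μM in 1 mM phosphate buffer pH 7.5, 20 mM NaCl, 5% DMSO, 25 °C. F/F0 plotted against DNA concentration; Stern-Volmer constants derived.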

BGC-823 = assay: Antiproliferative activity against human BGC823 cells by MTT assay; assay type: functional, cell-based
Nucleic Acid [4] = assay: Binding affinity to calf thymus DNA at 4 x 10^-5 M at pH 7.5 by UV-Vis spectrophotometry; assay type: nucleic-acid assay; details: Bos taurus
In short: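 UV–vis titration: compound at 4.0 × 10^-5 M with Ct-DNA added (0–400 μM) in 1 mM phosphate buffer pH 7.5, 20 mM NaCl, 5% DMSO (v/v), 25 °C. Absorbance read over 300–400 nm to avoid DNA interference; binding constants fitted at maximum absorption band.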

[5] = Solubility in phosphate buffer at pH 7.5; assay type: physicochemical

Row | Compound | ΔTm (Nucleic Acid [1]) | Activity (Nucleic Acid [2]) | IC50 (HL-60) | IC50 (KB) | IC50 (Bel-7402) | Activity (Nucleic Acid [3]) | IC50 (BGC-823) | K (Nucleic Acid [4]) | solubility [5]
1 | Cn1c(-c2ccc(OCCOCCO)cc2)[n+](C)c2c3ccccc3c3ccccc3c21 | 4.2 °C | Active | 12.1 µM | 11 µM | 10.7 µM | Active | 9.35 µM | 1.51 ×10⁶ /M | –
2 | OCCOCCOCCOc1ccc(-c2nc3c4ccccc4c4ccccc4c3[nH]2)cc1 | – | – | 11.9 µM | 44.6 µM | 27.9 µM | – | 24.2 µM | – | Insoluble
3 | OCCOCCOc1ccc(-c2nc3c4ccccc4c4ccccc4c3[nH]2)cc1 | – | – | 8.14 µM | 30.7 µM | 18.1 µM | – | 22.5 µM | – | Insoluble
4 | Cn1c(-c2ccc(OCCOCCOCCO)cc2)[n+](C)c2c3ccccc3c3ccccc3c21 | 4 °C | Active | 15.6 µM | 9.12 µM | 10.6 µM | Active | 7.01 µM | 0.709 ×10⁶ /M | –
5 | Cn1c(-c2ccc(OCCO)cc2)[n+](C)c2c3ccccc3c3ccccc3c21 | 4.8 °C | Active | 24.8 µM | 14.5 µM | 14.1 µM | Active | 10.7 µM | 1.68 ×10⁶ /M | –
6 | OCCOc1ccc(-c2nc3c4ccccc4c4ccccc4c3[nH]2)cc1 | – | – | 11.3 µM | 7.03 µM | 4.65 µM | – | 6.36 µM | – | Insoluble
